Calls of active or inactive are those of the source. The rule behind the calls is not given here.

Broadly, the IC50 is the concentration needed to halve the response being measured. One may read the Kd as the free concentration of one partner at which half of the binding sites on the other are occupied at equilibrium, for simple one-to-one binding.

Assay [1] is described as follows: Inhibition of 5'FAM-labeled and 3'DAB-labeled Precursor microRNA-148a (unknown origin) assessed as inhibition of Dicer-induced pre-miR-148a cleavage by measuring fluorescence incubated for 4 hrs in presence of human recombinant Dicer by FRET Dicer assay. The procedure, abridged:
(§1)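 The pre-miRNA beacon (50 nM; 5'-FAM, 3'-dabcyl) in 20 mM Tris-HCl pH 7.4, 12 mM NaCl, 1 mM DTT was preincubated with inhibitor (12 dilutions) for 30 min at room temperature. Human recombinant Dicer was then added. After 4 h at 37°C the fluorescence increase (ex 485, em 535 nm) was read. Assays were in duplicate, repeated three times, and IC50 was obtained by nonlinear regression.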

The nature of assay [2]: Inhibition of 5'FAM-labeled and 3'DAB-labeled Precursor microRNA-18a (unknown origin) assessed as inhibition of Dicer-induced pre-miR-18a cleavage by measuring fluorescence incubated for 4 hrs in presence of human recombinant Dicer by FRET Dicer assay. The procedure, abridged: as §1
Assay [3] in a line: Inhibition of 5'FAM-labeled and 3'DAB-labeled Precursor microRNA-372 (unknown origin) assessed as inhibition of Dicer-induced pre-miR-372 cleavage by measuring fluorescence incubated for 4 hrs in presence of human recombinant Dicer by FRET Dicer assay. The essentials:
as §1

The nature of assay [4]: Binding affinity to 5'FAM-labeled Precursor microRNA-372 (unknown origin) assessed as dissociation constant incubated for 4 hrs in presence of tRNA by fluorescence-based assay. The essentials: (§2)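 KD was measured with 10 nM folded 5'-FAM-pre-miR-372 in 20 mM Tris-HCl pH 7.4, 12 mM NaCl, 1 mM DTT, with 100 eq. competitor added to the RNA. Competitor was tRNA or duplex DNA from two 15-mer strands annealed at 90°C for 5 min then slowly cooled. Ligand was added in 15 dilutions (0.030 nM–0.5 mM) and fluorescence (ex 485, em 535 nm) read after 4 h. A 1:1 model was fitted.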

Assay [5] can be described thus: Binding affinity to 5'FAM-labeled Precursor microRNA-372 (unknown origin) assessed as dissociation constant incubated for 4 hrs in presence of DNA by fluorescence-based assay. The procedure, abridged:
as §2

Assay [6] can be described thus: Selectivity ratio of Kd for binding affinity to 5'FAM-labeled Precursor microRNA-372 (unknown origin) in presence of tRNA to Kd for binding affinity to 5'FAM-labeled Precursor microRNA-372 (unknown origin).
Assay [7] in a line: Binding affinity to 5'FAM-labeled Precursor microRNA-18a (unknown origin) incubated for 4 hrs by fluorescence-based assay. The essentials: (§3)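 Each 5'-FAM-labelled pre-miRNA (10 nM) was folded in 20 mM Tris-HCl pH 7.4, 12 mM NaCl, 1 mM DTT by heating at 90°C for 2 min, holding at 4°C for 10 min and returning to room temperature over 15 min. Ligand was added in 15 dilutions (0.030 nM–0.5 mM). Fluorescence (ex 485, em 535 nm) was read after 4 h. Runs were in duplicate, repeated at least three times, and KD came from a 1:1 binding model.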

Assay [8] can be described thus: Binding affinity to 5'FAM-labeled Precursor microRNA-372 (unknown origin) assessed as dissociation constant incubated for 4 hrs by fluorescence-based assay. The procedure, abridged:
as §3

Assay [9] in a line: Selectivity ratio of Kd for binding affinity to 5'FAM-labeled Precursor microRNA-372 (unknown origin) in presence of DNA to Kd for binding affinity to 5'FAM-labeled Precursor microRNA-372 (unknown origin).
The nature of assay [10]: Binding affinity to 5'FAM-labeled Precursor microRNA-148a (unknown origin) incubated for 4 hrs by fluorescence-based assay. The procedure, abridged:
as §3

A short description of assay [11]: Inhibition of Precursor microRNA-372 in human HEK293 cell lysate assessed as inhibition of Dicer-induced pre-miR-372 maturation by measuring fluorescence incubated for 4 hrs by FRET Dicer assay. Format: subcellular. The essentials: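 The FRET cleavage assay used 50 nM pre-miR-372 beacon (5'-FAM, 3'-dabcyl), with HEK293 whole-cell lysate in place of recombinant enzyme. Inhibitor was preincubated with the beacon for 30 min at room temperature. After 4 h at 37°C the fluorescence rise (ex 485, em 535 nm) was measured. IC50 was obtained by nonlinear regression.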

For the compound `N[C@@H]1C[C@H](N)[C@@H](OCCn2cc(Cn3cnc(-c4cccc(NC(=O)c5ccc6ccccc6c5)c4)c3)nn2)[C@H](O)[C@H]1O`, the IC50 in assay [1] is over 500 µM; in [2], 177 µM; in assay [3] it was over 100 µM. Also, the Kd turned out to be 8.51 µM in [4], 9.02 µM in assay [5] and 6.78 µM in assay [8]. Further, the Selectivity ratio in assay [6] and in [9] was 1.3 each time. The outcome in [7] and in [10] was Active.
Regarding `N[C@@H]1C[C@H](N)[C@@H](O)[C@H](O)[C@H]1O`, in assay [8], the Kd was over 1000 µM.
On to `Nc1cccc(-c2cn(Cc3cn(CCO[C@H]4[C@H](O)[C@@H](O)[C@H](N)C[C@@H]4N)nn3)cn2)c1`, for which the 50% inhibitory concentration (IC50) was 18.2 µM in assay [1], 20.3 µM in assay [2], 81.1 µM in assay [3] and over 500 µM in assay [11]. Besides, the Kd in [4] came to 3.92 µM; in assay [5], 4.27 µM; in [8], 3.53 µM. Besides, the figures for the Selectivity ratio in [6] and in assay [9] were 1.1 and 1.2, respectively. Moreover, the result in [7] and in assay [10] was Active.
On to `N[C@@H]1C[C@H](N)[C@@H](OCCn2cc(Cn3cnc(-c4cccc(NC(=O)c5ccccc5)c4)c3)nn2)[C@H](O)[C@H]1O`, for which the results for the IC50 in assay [3] and in [11] were 12.6 µM and 29.5 µM, respectively. The Kd in assay [4] amounted to 2.64 µM; in assay [5] it was 2.96 µM; in assay [8], 0.627 µM. Besides, the outcome in [7] and in [10] was Active.
In the case of `Nc1ccn(Cc2cn(CCO[C@H]3[C@H](O)[C@@H](O)[C@H](N)C[C@@H]3N)nn2)c(=O)n1`, the equilibrium dissociation constant (Kd) in [4] was over 1000 µM; in [5] it was over 1000 µM; in [8] it was 101 µM.
On to `N[C@@H]1C[C@H](N)[C@@H](OCCn2cc(CCC(=O)NCC(=O)Nc3nc(-c4ccccc4)cs3)nn2)[C@H](O)[C@H]1O`, for which the IC50 turned out to be 85.3 µM in assay [1], 89.5 µM in [2] and 74.9 µM in [3]. Besides, the Kd in assay [4] stood at 8.56 µM; in assay [5] it was 11 µM; in [8], 5.13 µM. The results for the Selectivity ratio in [6] and in assay [9] were 1.7 and 2.1, respectively. The outcome in assay [7] and in assay [10] was Active.
Regarding `NC[C@@H]1O[C@H](O[C@H]2[C@@H](O)[C@H](O[C@@H]3[C@@H](O)[C@H](N)C[C@H](N)[C@H]3O[C@H]3O[C@H](CN)[C@@H](O)[C@H](O)[C@H]3N)O[C@@H]2Cn2cc(Cn3cnc(-c4cccc(NC(=O)c5ccccc5)c4)c3)nn2)[C@H](N)[C@@H](O)[C@@H]1O`, the figures for the IC50 in assay [3] and in assay [11] were 8.3 µM and 20.4 µM, respectively. Further, the dissociation constant (Kd) in assay [4] came to 0.0208 µM; in [5], 0.0244 µM; in assay [8], 0.0189 µM. For the same compound, the Selectivity ratio in assay [6] amounted to 1.1; in assay [9], 1.3.
For `CCCCNC(=O)Nc1cccc(-c2cn(Cc3cn(C[C@H]4O[C@@H](O[C@@H]5[C@@H](O)[C@H](N)C[C@H](N)[C@H]5O[C@H]5O[C@H](CN)[C@@H](O)[C@H](O)[C@H]5N)[C@H](O)[C@@H]4O[C@H]4O[C@@H](CN)[C@@H](O)[C@H](O)[C@H]4N)nn3)cn2)c1`, the concentration for half-maximal inhibition (IC50) in assay [3] was 25.6 µM. The figures for the Kd in assay [4], in [5] and in [8] were 0.0164 µM, 0.0222 µM and 0.0461 µM, respectively. Also, the Selectivity ratio in [6] was determined as 1.1; in [9] it was 1.5.
Take `Nc1ncnc2c1ncn2Cc1cn(CCO[C@H]2[C@H](O)[C@@H](O)[C@H](N)C[C@@H]2N)nn1`: the equilibrium dissociation constant (Kd) in [4] is over 1000 µM; in assay [5], 47.1 µM; in [8], 11.1 µM. For the same compound, the Selectivity ratio in assay [9] amounted to 4.2.
Turning to `CCCCNC(=O)Nc1cccc(-c2cn(Cc3cn(CCO[C@H]4[C@H](O)[C@@H](O)[C@H](N)C[C@@H]4N)nn3)cn2)c1`, in [3], the IC50 was 72.4 µM. In addition, the results for the Kd in assay [4], in [5] and in assay [8] were 3.65 µM, 2.11 µM and 1.62 µM, respectively. Further, the values for the Selectivity ratio in [6] and in assay [9] were 2.2 and 1.3, respectively.
As for `N[C@@H]1C[C@H](N)[C@@H](OCCn2cc(Cn3ccc(O)nc3=O)nn2)[C@H](O)[C@H]1O`, the Kd in assay [4] is over 1000 µM; in [5], over 1000 µM; in [8], 17.1 µM.

Values taken from ChEMBL document CHEMBL5107964, “Development of 2-deoxystreptamine-nucleobase conjugates for the inhibition of oncogenic miRNA production” (RSC Med Chem, 2022).
